One may read the inhibition as how much of the control response was suppressed. In general, MIC refers to the lowest concentration that inhibits growth of the organism.

Here are results for eleven compounds from ChEMBL document CHEMBL5325390, “1,2,4-Triazole-3-thione analogues with an arylakyl group at position 4 as metallo-β-lactamase inhibitors” (Bioorg Med Chem, 2022).

Structures are written as SMILES.

Test system in one assay: not listed separately
Nature of the assay: Binding affinity to IMP1 (unknown origin) expressed in Escherichia coli BL21(DE3) assessed as inhibition constant by measuring rate of substrate hydrolysis by UV-Vis spectrophotometric analysis. The note with it: read-out: Ki. In short, it runs like this: (§1)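 Purified MBL (1–70 nM) with 150 µM imipenem or meropenem as reporter substrate, 50 mM HEPES pH 7.5, 30 °C. Hydrolysis followed by absorbance at 300 nm without and with inhibitor (0.5 µM–1 mM). Ki from the slope of v0/vi vs [I] under a competitive model, or from Dixon plots varying inhibitor and substrate. […] Triplicate, mean ± SD.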
For the compound `Oc1ccc(CCn2c(-c3ccc4ccccc4c3)n[nH]c2=S)cc1`, the Ki was 24000 nM.

On to `S=c1[nH]nc(-c2cc(Cl)cc(Cl)c2)n1/N=C/c1ccc(OCc2ccccc2)cc1`, for which the Ki was 100 nM.

Still in this assay, the particulars now being: read-out: Ki(app).
For `Cc1ccccc1-c1n[nH]c(=S)n1CCc1ccccc1`, the Ki was 14000 nM.

Another assay deals with Metallo-beta-lactamase type 2 (Bacteria) (UniProt C7C422). Nature of the assay: Inhibition of NDM1 (unknown origin) expressed in Escherichia coli BL21(DE3) assessed as substrate hydrolysis at 100 uM by UV-Vis spectrophotometric analysis relative to control.
Metallo-beta-lactamase type 2 (Bacteria), sequence (C7C422 whole entry): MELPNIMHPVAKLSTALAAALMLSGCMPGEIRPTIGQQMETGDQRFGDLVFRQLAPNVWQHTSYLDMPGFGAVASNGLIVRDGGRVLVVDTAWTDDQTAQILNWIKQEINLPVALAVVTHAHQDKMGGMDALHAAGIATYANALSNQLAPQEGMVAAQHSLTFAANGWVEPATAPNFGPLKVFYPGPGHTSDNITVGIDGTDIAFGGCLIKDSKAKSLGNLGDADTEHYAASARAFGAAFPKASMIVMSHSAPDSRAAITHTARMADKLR
Conditions: not given
In short, it runs like this: (§2)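 Single-point screen at 100 or 200 µM inhibitor against purified MBL (1–70 nM) with 150 µM imipenem or meropenem reporter substrate, 50 mM HEPES pH 7.5, 30 °C. Initial hydrolysis rate read by absorbance at 300 nm and compared with the uninhibited reaction. Triplicate.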
Regarding `Cc1ccccc1-c1n[nH]c(=S)n1CCc1ccc(O)cc1`, the inhibition was below 30%.

With `COc1ccc(O)c(-c2n[nH]c(=S)n2CCc2ccc(OCc3ccccc3)cc2)c1`, the inhibition was below 30%.

On to `Oc1ccc(CCn2c(-c3cc(-c4ccccc4)ccc3O)n[nH]c2=S)c(O)c1`, for which the inhibition came to 38%.

For the compound `S=c1[nH]nc(-c2ccc3ccccc3c2)n1[C@@H]1C[C@H]1c1ccccc1`, the inhibition is below 30%.

With `FC(F)(F)c1ccc(CCn2c(-c3ccccc3)n[nH]c2=S)cc1`, the inhibition was below 30%.

As for `Cn1cccc1-c1n[nH]c(=S)n1CC1OC(=O)c2ccccc21` (stereo not drawn), the inhibition amounted to 31%.

Consider `Cc1ccccc1CCn1c(-c2ccccc2)n[nH]c1=S`, for which the inhibition is below 30%.

As to `O=C(O)c1ccccc1CCn1c(-c2cccc(-c3ccccc3)c2)n[nH]c1=S`, the inhibition is below 30%.

Regarding `Cc1ccccc1-c1n[nH]c(=S)n1CCc1ccccc1`, the inhibition is below 30%.

Take `Oc1ccc(CCn2c(-c3ccc4ccccc4c3)n[nH]c2=S)cc1`: the inhibition is below 30%.

Test system in the next assay: not listed separately
Nature of the assay: Binding affinity to VIM-2 (unknown origin) expressed in Escherichia coli BL21(DE3) assessed as inhibition constant by measuring rate of substrate hydrolysis by UV-Vis spectrophotometric analysis.
Conditions: not given
In short, it runs like this: as §1
`Oc1ccc(CCn2c(-c3cc(-c4ccccc4)ccc3O)n[nH]c2=S)c(O)c1`: the Ki was determined as 1900 nM.

For `O=C(O)c1ccccc1CCn1c(-c2cccc(-c3ccccc3)c2)n[nH]c1=S`, the Ki came out at 80 nM.

In the case of `Cc1ccccc1-c1n[nH]c(=S)n1CCc1ccccc1`, the Ki amounted to 9400 nM.

For a further assay, the system named is metallo-β-lactamase VIM-2 (Pseudomonas aeruginosa). Description: Inhibition of VIM-2 (unknown origin) expressed in Escherichia coli BL21(DE3) assessed as substrate hydrolysis at 100 uM by UV-Vis spectrophotometric analysis relative to control.
Conditions: not given
As to `COc1ccc(O)c(-c2n[nH]c(=S)n2CCc2ccc(OCc3ccccc3)cc2)c1`, the inhibition was below 30%.

On to `S=c1[nH]nc(-c2ccc3ccccc3c2)n1[C@@H]1C[C@H]1c1ccccc1`, for which the inhibition is below 30%.

Consider `FC(F)(F)c1ccc(CCn2c(-c3ccccc3)n[nH]c2=S)cc1`, for which the inhibition was below 30%.

As to `Cn1cccc1-c1n[nH]c(=S)n1CC1OC(=O)c2ccccc21` (stereo not drawn), the inhibition turned out to be 38%.

`Cc1ccccc1CCn1c(-c2ccccc2)n[nH]c1=S`: the inhibition was below 30%.

`Oc1ccc(CCn2c(-c3ccc4ccccc4c3)n[nH]c2=S)cc1`: the inhibition is below 30%.

For `S=c1[nH]nc(-c2cc(Cl)cc(Cl)c2)n1/N=C/c1ccc(OCc2ccccc2)cc1`, the inhibition is below 30%.

A further assay deals with Klebsiella pneumoniae. Description: Antimicrobial synergistic activity against blaVIM-4-producing multidrug-resistant Klebsiella pneumoniae VA416/02 clinical isolate assessed as meropenem MIC at 32 ug/ml by CLSI based broth microdilution method (reference value: 16 ug/ml). It counts as functional. The conditions noted are these: dose 32 µg/ml.
`Oc1ccc(CCn2c(-c3cc(-c4ccccc4)ccc3O)n[nH]c2=S)c(O)c1`: the MIC worked out at 2 µg/mL.

Consider `Cn1cccc1-c1n[nH]c(=S)n1CC1OC(=O)c2ccccc21` (stereo not drawn), for which the MIC worked out at 2 µg/mL.

Turning to `Cc1ccccc1-c1n[nH]c(=S)n1CCc1ccccc1`, the MIC amounted to 4 µg/mL.

In the next assay the test system is metallo-β-lactamase VIM-4 (Pseudomonas aeruginosa). Description: Inhibition of VIM-4 (unknown origin) expressed in Escherichia coli BL21(DE3) assessed as substrate hydrolysis at 100 uM by UV-Vis spectrophotometric analysis relative to control.
Conditions: not given
Regarding `S=c1[nH]nc(-c2ccc3ccccc3c2)n1[C@@H]1C[C@H]1c1ccccc1`, the inhibition amounted to 35%.

A further assay deals with Beta-lactamase VIM-1 (Bacteria, UniProt Q8GDC1). Nature of the assay: Binding affinity to VIM-1 (unknown origin) expressed in Escherichia coli BL21(DE3) assessed as inhibition constant by measuring rate of substrate hydrolysis by UV-Vis spectrophotometric analysis.
Conditions: not given
In outline: as §1
Turning to `COc1ccc(O)c(-c2n[nH]c(=S)n2CCc2ccc(OCc3ccccc3)cc2)c1`, the Ki came to 11100 nM.

Turning to `Oc1ccc(CCn2c(-c3cc(-c4ccccc4)ccc3O)n[nH]c2=S)c(O)c1`, the Ki is 760 nM.

For `Cn1cccc1-c1n[nH]c(=S)n1CC1OC(=O)c2ccccc21` (stereo not drawn), the Ki was found to be 2200 nM.

For the compound `Cc1ccccc1-c1n[nH]c(=S)n1CCc1ccccc1`, the Ki was determined as 3300 nM.

As to `Oc1ccc(CCn2c(-c3ccc4ccccc4c3)n[nH]c2=S)cc1`, the Ki was 3300 nM.

In the next assay the test system is Escherichia coli. Description: Synergistic antimicrobial activity against blaNDM-1-producing multidrug-resistant Escherichia coli SI-004M clinical isolate assessed as meropenem MIC at 32 ug/ml by CLSI based microdilution method (reference value: 64 ug/ml). The class given is functional. The conditions noted are these: dose 32 µg/ml. For orientation: In broth dilution the organism is exposed to a series of concentrations in liquid medium.
Take `Oc1ccc(CCn2c(-c3cc(-c4ccccc4)ccc3O)n[nH]c2=S)c(O)c1`: the MIC amounted to 64 µg/mL.

On to `Cn1cccc1-c1n[nH]c(=S)n1CC1OC(=O)c2ccccc21` (stereo not drawn), for which the MIC was determined as 32 µg/mL.

The subject of another assay is metallo-β-lactamase IMP-1 (Pseudomonas aeruginosa). Nature of the assay: Inhibition of IMP1 (unknown origin) expressed in Escherichia coli BL21(DE3) assessed as substrate hydrolysis at 200 uM by UV-Vis spectrophotometric analysis relative to control.
Conditions: not given
Take `S=c1[nH]nc(-c2ccc3ccccc3c2)n1[C@@H]1C[C@H]1c1ccccc1`: the inhibition was below 50%.

For the compound `FC(F)(F)c1ccc(CCn2c(-c3ccccc3)n[nH]c2=S)cc1`, the inhibition is below 50%.

As to `Cc1ccccc1CCn1c(-c2ccccc2)n[nH]c1=S`, the inhibition was below 50%.

The test system of the next assay is Klebsiella pneumoniae. Description: Antimicrobial synergistic activity against blaVIM-1-producing multidrug-resistant Klebsiella pneumoniae 7023 clinical isolate assessed as meropenem MIC at 32 ug/ml by CLSI based broth microdilution method (reference value: 16 ug/ml). The class given is functional. The note with it: dose 32 µg/ml.
Regarding `Oc1ccc(CCn2c(-c3cc(-c4ccccc4)ccc3O)n[nH]c2=S)c(O)c1`, the minimal inhibitory concentration (MIC) turned out to be 1 µg/mL.

Consider `Cn1cccc1-c1n[nH]c(=S)n1CC1OC(=O)c2ccccc21` (stereo not drawn), for which the minimum inhibitory concentration (MIC) was determined as 2 µg/mL.

`Cc1ccccc1-c1n[nH]c(=S)n1CCc1ccccc1`: the MIC stood at 4 µg/mL.

The next assay has as its system metallo-β-lactamase IMP-1 (Pseudomonas aeruginosa). Nature of the assay: Inhibition of IMP1 (unknown origin) expressed in Escherichia coli BL21(DE3) assessed as substrate hydrolysis at 100 uM by UV-Vis spectrophotometric analysis relative to control.
Conditions: not given
In the case of `Cc1ccccc1-c1n[nH]c(=S)n1CCc1ccc(O)cc1`, the inhibition was 56%.

For `COc1ccc(O)c(-c2n[nH]c(=S)n2CCc2ccc(OCc3ccccc3)cc2)c1`, the inhibition was found to be 35%.

As for `Oc1ccc(CCn2c(-c3cc(-c4ccccc4)ccc3O)n[nH]c2=S)c(O)c1`, the inhibition turned out to be 44%.

With `S=c1[nH]nc(-c2ccc3ccccc3c2)n1[C@@H]1C[C@H]1c1ccccc1`, the inhibition was below 30%.

For `FC(F)(F)c1ccc(CCn2c(-c3ccccc3)n[nH]c2=S)cc1`, the inhibition was below 30%.

`Cn1cccc1-c1n[nH]c(=S)n1CC1OC(=O)c2ccccc21` (stereo not drawn): the inhibition was determined as 30%.

Turning to `Cc1ccccc1CCn1c(-c2ccccc2)n[nH]c1=S`, the inhibition is below 30%.

With `O=C(O)c1ccccc1CCn1c(-c2cccc(-c3ccccc3)c2)n[nH]c1=S`, the inhibition was below 30%.

Test system in the next assay: not listed separately
Nature of the assay: Binding affinity to VIM-4 (unknown origin) expressed in Escherichia coli BL21(DE3) assessed as inhibition constant by measuring rate of substrate hydrolysis by UV-Vis spectrophotometric analysis.
Conditions: not given
In outline: as §1
On to `Cc1ccccc1-c1n[nH]c(=S)n1CCc1ccc(O)cc1`, for which the Ki is 1600 nM.

Turning to `COc1ccc(O)c(-c2n[nH]c(=S)n2CCc2ccc(OCc3ccccc3)cc2)c1`, the Ki was found to be 540 nM.

For the compound `Oc1ccc(CCn2c(-c3cc(-c4ccccc4)ccc3O)n[nH]c2=S)c(O)c1`, the Ki amounted to 850 nM.

In the case of `Cn1cccc1-c1n[nH]c(=S)n1CC1OC(=O)c2ccccc21` (stereo not drawn), the Ki came out at 2500 nM.

As to `O=C(O)c1ccccc1CCn1c(-c2cccc(-c3ccccc3)c2)n[nH]c1=S`, the Ki was 2100 nM.

Consider `Cc1ccccc1-c1n[nH]c(=S)n1CCc1ccccc1`, for which the Ki turned out to be 2400 nM.

Take `Oc1ccc(CCn2c(-c3ccc4ccccc4c3)n[nH]c2=S)cc1`: the Ki came to 3200 nM.

For the compound `S=c1[nH]nc(-c2cc(Cl)cc(Cl)c2)n1/N=C/c1ccc(OCc2ccccc2)cc1`, the Ki is 600 nM.

For another assay, the system named is metallo-β-lactamase VIM-2 (Pseudomonas aeruginosa). Nature of the assay: Inhibition of VIM-2 (unknown origin) expressed in Escherichia coli BL21(DE3) assessed as substrate hydrolysis at 200 uM by UV-Vis spectrophotometric analysis relative to control.
Conditions: not given
On to `COc1ccc(O)c(-c2n[nH]c(=S)n2CCc2ccc(OCc3ccccc3)cc2)c1`, for which the inhibition is below 50%.

Turning to `S=c1[nH]nc(-c2ccc3ccccc3c2)n1[C@@H]1C[C@H]1c1ccccc1`, the inhibition is below 50%.

For the compound `FC(F)(F)c1ccc(CCn2c(-c3ccccc3)n[nH]c2=S)cc1`, the inhibition is below 50%.

On to `Cc1ccccc1CCn1c(-c2ccccc2)n[nH]c1=S`, for which the inhibition was below 50%.

On to `Oc1ccc(CCn2c(-c3ccc4ccccc4c3)n[nH]c2=S)cc1`, for which the inhibition is below 50%.

The target of the next assay is Metallo-beta-lactamase type 2 (Bacteria) (UniProt C7C422). Nature of the assay: Inhibition of NDM1 (unknown origin) expressed in Escherichia coli BL21(DE3) assessed as substrate hydrolysis at 200 uM by UV-Vis spectrophotometric analysis relative to control.
Conditions: not given
In outline:
as §2
With `Cc1ccccc1-c1n[nH]c(=S)n1CCc1ccc(O)cc1`, the inhibition was below 50%.

Regarding `COc1ccc(O)c(-c2n[nH]c(=S)n2CCc2ccc(OCc3ccccc3)cc2)c1`, the inhibition is below 50%.

For `S=c1[nH]nc(-c2ccc3ccccc3c2)n1[C@@H]1C[C@H]1c1ccccc1`, the inhibition was below 50%.

As to `FC(F)(F)c1ccc(CCn2c(-c3ccccc3)n[nH]c2=S)cc1`, the inhibition was below 50%.

Turning to `Cc1ccccc1CCn1c(-c2ccccc2)n[nH]c1=S`, the inhibition is below 50%.

On to `Cc1ccccc1-c1n[nH]c(=S)n1CCc1ccccc1`, for which the inhibition is below 50%.

Turning to `Oc1ccc(CCn2c(-c3ccc4ccccc4c3)n[nH]c2=S)cc1`, the inhibition is below 50%.
